From article PMC12322058 (Scientific Reports, 2025) come the findings set out here.

In one data set the test system is SH-SY5Y cells. Briefly: MTT colorimetric cytotoxicity assay. Format: cell-based. Conditions: Homo sapiens, 24 h. The essentials:
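SH-SY5Y cells were grown in DMEM with 10% FBS at 0.1 × 10^5 cells/well for 24 h at 37 °C ([…]/5% CO2) to half-confluence. After a PBS wash and 1 h in serum-free medium, cells received free or nanoparticle test compound (0.05–100 µM) or serum-free medium for 24 h. MTT (1 mg/mL) was added for 4 h; formazan was dissolved in DMSO and read at 540 nm. Viability is expressed as % of control.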

A short description of data set [1]: Plasma pharmacokinetics after IV administration. In kind it is in vivo, Sprague-Dawley male rats. Conditions: male, Sprague-Dawley, rat, 5 mg/kg. The essentials: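 Male Sprague-Dawley rats (8–12 weeks) received 5 mg/kg IV. Blood was taken retro-orbitally under isoflurane into K2EDTA at 0.08–24 h (nine points, 3 rats each), and plasma was stored at -85 °C. LC-MS/MS quantification used a 1.03–1026.00 ng/mL calibration with 1/x2 weighting. Noncompartmental analysis on means: AUC by mixed log-linear method, CL = Dose/AUCinf, Vss = CL×MRT.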

The nature of data set [2]: Tissue distribution after IV administration. In kind it is in vivo, Sprague-Dawley male rats. Conditions: for AUC0 − t: 5 mg/kg IV, rats; for Cmax: male, Sprague-Dawley, rat, iv, 5 mg/kg. The essentials: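 Male Sprague-Dawley rats (8–12 weeks), 27 per group (free drug or one of two nanoparticle formulations), 3 rats at each of nine time points. Single 5 mg/kg IV dose. CO2 euthanasia; tissues excised, saline-rinsed, homogenized 1:4 in PBS pH 7.4, stored at −85 °C. LC-MS/MS against matrix-matched calibration (1.03–1026.00 ng/mL). Noncompartmental AUC0–t and Cmax; Kp as tissue/plasma AUC ratio; means reported.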

Compound `CC(=O)c1c(C)c2cnc(Nc3ccc(N4CCNCC4)cn3)nc2n(C2CCCC2)c1=O` [Palbo, Palbociclib] had a 50% inhibitory concentration (IC50) with SH-SY5Y cells of 860 nM. In addition, the area under the curve AUC(0-inf) in data set [1] is 1920 ng·h/mL. The clearance in data set [1] (CL, 5 mg/kg IV, rats) came out at 21.8 mL/min/kg. The results for the “AUC0 − t” value in data set [2] (brain posterior region), in data set [2] (cerebellum) and in data set [2] (frontal cortex) were 757.5 ng·h/g, 402.5 ng·h/g and 383.8 ng·h/g, respectively. Besides, the highest concentration (Cmax) in data set [2] (cerebellum) worked out at 120 ng/g; in data set [2] (frontal cortex) it was 129 ng/g; in data set [2] (kidney), 485 ng/g; in data set [2] (liver) it was 2440 ng/g; in data set [2] (lungs), 12700 ng/g; in data set [2] (posterior brain region), 162 ng/g.
